Measured values: ChEMBL document CHEMBL4368921, “Discovery of novel simplified isoxazole derivatives of sampangine as potent anti-cryptococcal agents” (2019)
Values after ≈ are worked out from the molar mass of the structure shown. Active and inactive are the calls of the source. The calls are words filed in the database; no cut-off is given here.

Legend:
[1] = tested on: Cryptococcus neoformans; assay: Antifungal activity against Cryptococcus neoformans var. grubii H99 after 48 hrs by serial dilution method; assay type: functional
How it was run: (§1)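 Broth serial dilution per NCCLS. Medium was RPMI 1640 buffered with 0.165M MOPS, NaHCO3 (0.2%) and NaOH (0.27%). Strains were pre-grown in YPD at 30 °C with shaking. Inoculum 10³ CFU/mL; compounds in DMSO. Plates incubated at 35 °C for 48 h. MIC80 is the concentration giving 80% inhibition.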

[2] = tested on: Candida albicans; assay: Antifungal activity against Candida albicans SC5314 after 48 hrs by serial dilution method; assay type: functional; conditions: SC5314, 48 h; how it was run: as §1
[3] = tested on: Cryptococcus neoformans; assay: Antibiofilm activity against Cryptococcus neoformans var. grubii H99 at 0.062 to 8 ug/mL after 24 hrs by XTT analysis; assay type: functional, organism-based
How it was run: (§2)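 H99 cells at 1.0×10^6 CFU/mL in RPMI 1640 left to adhere 90 min at 37 °C. Non-adherent cells were removed and the wells washed three times with PBS. Fresh RPMI with drug (0.062-8 µg/mL) or drug-free control was added, then 24 h more at 37 °C. Formation rate by XTT reduction. Means ± SD of three independent experiments; ANOVA and t-test.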

[4] = tested on: Cryptococcus neoformans; assay: Antifungal activity against Cryptococcus neoformans var. grubii ATCC 34877 after 48 hrs by serial dilution method; assay type: functional; conditions: var. grubii ATCC 34877, 48 h; how it was run: as §1
[5] = tested on: Cryptococcus gattii; assay: Antifungal activity against Cryptococcus gattii ATCC 14116 after 48 hrs by serial dilution method; conditions: ATCC 14116, 48 h
[6] = tested on: Cryptococcus neoformans; assay: Fungistatic activity against Cryptococcus neoformans var. grubii H99 at 16 ug/mL up to 48 hrs by time-growth curve assay; assay type: functional, organism-based
How it was run: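 Exponential-phase H99 cells were resuspended in fresh RPMI 1640 at 2×10^6 cells/mL, drug was added, and cultures were shaken at 200 rpm and 30 °C. Aliquots were removed and counted at 0, 3, 6, 9, 12, 24 and 48 h. The control received DMSO. Three independent experiments were run.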

[7] = tested on: Cryptococcus neoformans; assay: Fungicidal activity against Cryptococcus neoformans var. grubii H99 at 16 ug/mL after 48 hrs by time-kill assay; assay type: functional, organism-based
How it was run: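 Exponential-phase H99 cells were washed three times in PBS and resuspended in RPMI 1640 at 2×10^6 cells/mL. After drug was added, cultures were shaken at 200 rpm and 30 °C. Samples were taken at 0, 6, 12, 24 and 48 h, diluted, and plated on SDA agar. Viable counts were read after 48 h at 30 °C.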

[8] = tested on: Cryptococcus neoformans; assay: Induction of apoptosis in Cryptococcus neoformans var. grubii H99 assessed as necrotic cells at 2 ug/mL after 24 hrs by annexin V-FITC/propidium iodide staining-based flow cytometric analysis (reference value: 0.19%); assay type: functional
[9] = tested on: Cryptococcus neoformans; assay: Cell cycle arrest in Cryptococcus neoformans var. grubii H99 assessed as accumulation of cells at G1 phase at 0.5 ug/mL after 24 hrs by propidium iodide staining-based flow cytometric analysis (reference value: 12.24%); assay type: functional
How it was run: (§3)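 Exponential H99 cells washed three times with PBS and set at 5×10^5 cells/mL in RPMI 1640. Dosed 0.5, 1 or 2 µg/mL and shaken (200 rpm) at 30 °C for 24 h. Walls digested 1 h at 30 °C in PBS with 0.24% snailase, then fixed overnight in 70% ethanol. Stained with 50 µg/mL PI, 4 °C, 30 min; ~1×10^6 cells read by flow cytometry.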

[10] = tested on: Cryptococcus neoformans; assay: Induction of apoptosis in Cryptococcus neoformans var. grubii H99 assessed as necrotic cells at 1 ug/mL after 24 hrs by annexin V-FITC/propidium iodide staining-based flow cytometric analysis (reference value: 0.19%); assay type: functional
[11] = tested on: Cryptococcus neoformans; assay: Induction of apoptosis in Cryptococcus neoformans var. grubii H99 assessed as late apoptotic cells at 2 ug/mL after 24 hrs by annexin V-FITC/propidium iodide staining-based flow cytometric analysis (reference value: 0.15%); assay type: functional
[12] = tested on: Cryptococcus neoformans; assay: Fungicidal activity against Cryptococcus neoformans var. grubii H99 at 2 ug/mL after 48 hrs by time-kill assay; assay type: functional, organism-based
How it was run: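 Time-kill: PBS-washed exponential H99 cells at 2×10^6 cells/mL in 5 mL RPMI 1640 with drug, shaken (200 rpm) at 30 °C. Samples taken at 0, 6, 12, 24 and 48 h, diluted and plated on SDA. CFU counted after 48 h at 30 °C.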

[13] = tested on: Cryptococcus neoformans; assay: Inhibition of urease production in Cryptococcus neoformans var. grubii H99 at 64 ug/mL; assay type: functional, organism-based
How it was run: (§4)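 PBS-washed exponential H99 cells at 1×10^6 cells/mL in RPMI 1640 with drug. Drops placed on L-DOPA (melanin) or urea (urease) medium and incubated at 37 °C. Read-out: black versus white colonies for melanin, red medium for urease.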

[14] = tested on: Cryptococcus neoformans; assay: Induction of apoptosis in Cryptococcus neoformans var. grubii H99 assessed as early apoptotic cells at 1 ug/mL after 24 hrs by annexin V-FITC/propidium iodide staining-based flow cytometric analysis (reference value: 1.05%); assay type: functional
[15] = tested on: Cryptococcus neoformans; assay: Induction of apoptosis in Cryptococcus neoformans var. grubii H99 assessed as necrotic cells at 0.5 ug/mL after 24 hrs by annexin V-FITC/propidium iodide staining-based flow cytometric analysis (reference value: 0.19%); assay type: functional
[16] = tested on: Cryptococcus neoformans; assay: Cell cycle arrest in Cryptococcus neoformans var. grubii H99 assessed as accumulation of cells at G1 phase at 2 ug/mL after 24 hrs by propidium iodide staining-based flow cytometric analysis (reference value: 12.24%); assay type: functional; how it was run: as §3
[17] = tested on: Cryptococcus neoformans; assay: Induction of apoptosis in Cryptococcus neoformans var. grubii H99 assessed as late apoptotic cells at 0.5 ug/mL after 24 hrs by annexin V-FITC/propidium iodide staining-based flow cytometric analysis (reference value: 0.15%); assay type: functional
[18] = tested on: Cryptococcus neoformans; assay: Fungistatic activity against Cryptococcus neoformans var. grubii H99 at 0.25 ug/mL up to 48 hrs by time-growth curve assay; assay type: functional, organism-based
[19] = tested on: Cryptococcus neoformans; assay: Induction of apoptosis in Cryptococcus neoformans var. grubii H99 assessed as late apoptotic cells at 1 ug/mL after 24 hrs by annexin V-FITC/propidium iodide staining-based flow cytometric analysis (reference value: 0.15%); assay type: functional
[20] = tested on: Cryptococcus neoformans; assay: Cell cycle arrest in Cryptococcus neoformans var. grubii H99 assessed as accumulation of cells at G1 phase at 1 ug/mL after 24 hrs by propidium iodide staining-based flow cytometric analysis (reference value: 12.24%); assay type: functional; how it was run: as §3
[21] = tested on: Cryptococcus neoformans; assay: Fungistatic activity against Cryptococcus neoformans var. grubii H99 up to 48 hrs by time-growth curve assay; assay type: functional, organism-based
How it was run: (§5)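 Exponential H99 cells at 2×10^6 cells/mL in 5 mL RPMI 1640 with drug (0.062-1 µg/mL) or DMSO control. Shaken at 200 rpm, 30 °C. Cells counted at 0, 3, 6, 9, 12, 24 and 48 h. Three independent experiments.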

[22] = tested on: Cryptococcus neoformans; assay: Antibiofilm activity against Cryptococcus neoformans var. grubii H99 at 0.062 ug/mL after 24 hrs by XTT analysis relative to control; assay type: functional; how it was run: as §2
[23] = tested on: Cryptococcus neoformans; assay: Induction of apoptosis in Cryptococcus neoformans var. grubii H99 assessed as early apoptotic cells at 0.5 ug/mL after 24 hrs by annexin V-FITC/propidium iodide staining-based flow cytometric analysis (reference value: 1.05%); assay type: functional
[24] = tested on: Cryptococcus neoformans; assay: Cell cycle arrest in Cryptococcus neoformans var. grubii H99 assessed as decrease in cells at S phase at 0.5 to 2 ug/mL after 24 hrs by propidium iodide staining-based flow cytometric analysis; assay type: functional, organism-based; how it was run: as §3
[25] = tested on: Cryptococcus neoformans; assay: Induction of apoptosis in Cryptococcus neoformans var. grubii H99 assessed as early apoptotic cells at 2 ug/mL after 24 hrs by annexin V-FITC/propidium iodide staining-based flow cytometric analysis (reference value: 1.05%); assay type: functional
[26] = tested on: Cryptococcus neoformans; assay: Inhibition of melanin production in Cryptococcus neoformans var. grubii H99 at 16 ug/mL; assay type: functional, organism-based; how it was run: as §4
[27] = tested on: Cryptococcus neoformans; assay: Fungistatic activity against Cryptococcus neoformans var. grubii H99 assessed as inhibition of cell growth at 1 ug/mL up to 48 hrs by time-growth curve assay; assay type: functional; conditions: read-out: GI; how it was run: as §5

Cc1ccc(-c2noc3c2C(=O)c2sccc2C3=O)cc1
MIC80 [1]: 1 µg/mL (≈ 3.39 µM)
MIC80 [2]: > 64 µg/mL

COc1cccc(-c2noc3c2C(=O)c2sccc2C3=O)c1
MIC80 [1]: > 64 µg/mL
MIC80 [2]: > 64 µg/mL

Cn1cccc1-c1noc2c1C(=O)c1sccc1C2=O
MIC80 [1]: 4 µg/mL (≈ 14.1 µM)
MIC80 [2]: 16 µg/mL (≈ 56.3 µM)

CCCc1noc2c1C(=O)c1sccc1C2=O
MIC80 [1]: 0.12 µg/mL (≈ 0.485 µM)
Activity [3]: Active
MIC80 [2]: 4 µg/mL (≈ 16.2 µM)
MIC80 [4]: 0.12 µg/mL (≈ 0.485 µM)
MIC80 [5]: 0.25 µg/mL (≈ 1.01 µM)

O=C1c2ccsc2C(=O)c2c(-c3ccsc3)noc21
MIC80 [1]: 1 µg/mL (≈ 3.48 µM)
MIC80 [2]: > 64 µg/mL

Cc1ccccc1-c1noc2c1C(=O)c1sccc1C2=O
MIC80 [1]: 0.25 µg/mL (≈ 0.847 µM)
MIC80 [2]: > 64 µg/mL

O=C1c2ccsc2C(=O)c2c(-c3cccc(Cl)c3)noc21
MIC80 [1]: > 64 µg/mL
MIC80 [2]: > 64 µg/mL

COCc1noc2c1C(=O)c1sccc1C2=O
MIC80 [1]: 0.25 µg/mL (≈ 1 µM)
MIC80 [2]: 8 µg/mL (≈ 32.1 µM)
MIC80 [4]: 0.25 µg/mL (≈ 1 µM)
MIC80 [5]: 0.5 µg/mL (≈ 2.01 µM)

O=C1c2ccsc2C(=O)c2c(-c3cccc(Br)c3)noc21
MIC80 [1]: > 64 µg/mL
MIC80 [2]: > 64 µg/mL

O=C1c2ccsc2C(=O)c2c(-c3cccs3)noc21
MIC80 [1]: 2 µg/mL (≈ 6.96 µM)
MIC80 [2]: > 64 µg/mL

O=C1c2ccsc2C(=O)c2c(-c3ccccc3F)noc21
MIC80 [1]: 0.25 µg/mL (≈ 0.835 µM)
MIC80 [2]: > 64 µg/mL

C[C@@H](c1ncncc1F)[C@](O)(Cn1cncn1)c1ccc(F)cc1F [VORICONAZOLE]
MIC80 [1]: 0.12 µg/mL (≈ 0.344 µM)
MIC80 [2]: 0.12 µg/mL (≈ 0.344 µM)
MIC80 [4]: 0.12 µg/mL (≈ 0.344 µM)
MIC80 [5]: 0.12 µg/mL (≈ 0.344 µM)

O=C1c2ccsc2C(=O)c2c(-c3ccncc3)noc21
MIC80 [1]: 0.25 µg/mL (≈ 0.886 µM)
MIC80 [2]: 8 µg/mL (≈ 28.3 µM)
MIC80 [4]: 0.5 µg/mL (≈ 1.77 µM)
MIC80 [5]: 1 µg/mL (≈ 3.54 µM)

OC(Cn1cncn1)(Cn1cncn1)c1ccc(F)cc1F [FLUCONAZOLE]
MIC80 [1]: 2 µg/mL (≈ 6.53 µM)
Activity [6]: Active
MIC80 [2]: 0.25 µg/mL (≈ 0.816 µM)
Activity [7]: inactive
MIC80 [4]: 8 µg/mL (≈ 26.1 µM)
MIC80 [5]: 8 µg/mL (≈ 26.1 µM)

O=C1c2ccsc2C(=O)c2c(-c3ccccc3Br)noc21
MIC80 [1]: 0.25 µg/mL (≈ 0.694 µM)
MIC80 [2]: > 64 µg/mL

O=C1c2ccsc2C(=O)c2c(-c3ccccc3Cl)noc21
MIC80 [1]: 0.25 µg/mL (≈ 0.792 µM)
MIC80 [2]: > 64 µg/mL

COc1ccccc1-c1noc2c1C(=O)c1sccc1C2=O
MIC80 [1]: 0.5 µg/mL (≈ 1.61 µM)
MIC80 [2]: > 64 µg/mL

Cc1cccc(-c2noc3c2C(=O)c2sccc2C3=O)c1
MIC80 [1]: 1 µg/mL (≈ 3.39 µM)
MIC80 [2]: > 64 µg/mL

CCc1noc2c1C(=O)c1sccc1C2=O
Activity [8]: 0.32%
Activity [9]: 50.21%
Activity [10]: 0.51%
MIC80 [1]: 0.031 µg/mL (≈ 0.133 µM)
Activity [11]: 6.78%
Activity [3]: Active
Activity [12]: Active
MIC80 [2]: 2 µg/mL (≈ 8.57 µM)
inhibition [13]: Active
Activity [14]: 39.23%
Activity [15]: 1.35%
Activity [16]: 48.61%
Activity [17]: 3.33%
Activity [18]: Active
Activity [19]: 5.39%
Activity [20]: 49.14%
MIC80 [4]: 0.12 µg/mL (≈ 0.514 µM)
Activity [21]: Dose-dependent effect
Activity [22]: >80%
MIC80 [5]: 0.25 µg/mL (≈ 1.07 µM)
Activity [23]: 20.49%
Activity [24]: Active
Activity [25]: 50.7%
inhibition [26]: Active
inhibition of growth at 1 µg/mL [27]: 100%

COc1ccc(-c2noc3c2C(=O)c2sccc2C3=O)cc1
MIC80 [1]: 1 µg/mL (≈ 3.21 µM)
MIC80 [2]: > 64 µg/mL

C[C@@H]1[C@H](O)[C@@H](C)/C=C/C=C/C=C/C=C/C=C/C=C/C=C/[C@H](O[C@@H]2O[C@H](C)[C@@H](O)[C@H](N)[C@@H]2O)C[C@@H]2O[C@](O)(C[C@@H](O)C[C@@H](O)[C@H](O)CC[C@@H](O)C[C@@H](O)CC(=O)O[C@H]1C)C[C@H](O)[C@H]2C(=O)O
Activity [3]: Active

O=C1c2ccsc2C(=O)c2c(-c3ccc(Br)cc3)noc21
MIC80 [1]: > 64 µg/mL
MIC80 [2]: > 64 µg/mL

O=C1c2ccsc2C(=O)c2c(-c3ccccn3)noc21
MIC80 [1]: 0.25 µg/mL (≈ 0.886 µM)
MIC80 [2]: 8 µg/mL (≈ 28.3 µM)
